This excerpt belongs to a sample that is enriched for hits.
BAP1 inh: blocks human BAP1 ubiquitin-AMC hydrolysis; Q92560; recombinant BAP1, Ub-AMC hydrolysis fluorescence kinetic; hits give low values; calls only at 20 µM; actives 0.48% (n = 72,000); AID 436;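 active = activity remaining at or below 50% of control, provided the compound also passes the data quality filters; inactive = the rest, including low values that fail the filters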;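 note: 100% = DMSO wells rate and 0% = substrate alone blank rate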
Target sequence (Q92560 whole entry, looked up): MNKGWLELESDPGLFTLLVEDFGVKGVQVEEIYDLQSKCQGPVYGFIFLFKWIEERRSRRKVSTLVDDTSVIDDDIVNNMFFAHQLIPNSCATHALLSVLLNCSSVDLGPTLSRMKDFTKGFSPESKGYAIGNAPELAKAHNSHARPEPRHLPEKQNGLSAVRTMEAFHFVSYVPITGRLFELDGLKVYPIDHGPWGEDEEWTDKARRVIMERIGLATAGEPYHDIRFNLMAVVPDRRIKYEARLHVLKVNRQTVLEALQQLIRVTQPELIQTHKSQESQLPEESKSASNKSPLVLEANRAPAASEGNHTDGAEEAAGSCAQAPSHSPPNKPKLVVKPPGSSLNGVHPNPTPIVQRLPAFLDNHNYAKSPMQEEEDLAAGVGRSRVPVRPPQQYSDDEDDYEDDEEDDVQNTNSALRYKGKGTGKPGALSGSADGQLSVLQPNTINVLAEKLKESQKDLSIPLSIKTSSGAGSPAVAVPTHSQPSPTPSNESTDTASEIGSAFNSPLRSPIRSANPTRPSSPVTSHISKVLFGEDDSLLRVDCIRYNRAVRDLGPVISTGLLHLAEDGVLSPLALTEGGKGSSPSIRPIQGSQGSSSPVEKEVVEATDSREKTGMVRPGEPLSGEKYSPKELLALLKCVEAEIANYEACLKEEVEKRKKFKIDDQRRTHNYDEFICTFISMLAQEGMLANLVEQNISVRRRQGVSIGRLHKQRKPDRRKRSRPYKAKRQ
TNAP act DEA: activates human TNAP at intermediate phosphate acceptor concentration; 64,000 tested, under 10 active; activation factor at 20 µM; purified TNAP, CDP-star luminescence, 100 mM DEA, 30 min; hits give high values; scale: 0 levamisole-inhibited, 1 vehicle-only enzyme; AID 813; P05186;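 active = activation factor of at least 2 at 20 µM, relative to controls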
WNV protease inh: inhibitors of West Nile virus NS2B-NS3 protease. actives 0.18% (n = 65,000). P06935. WNV NS2B-NS3 protease, fluorogenic substrate Ex360/Em465; hits give low values. z-score (no concentration beside the values); in the data active = z-score below about -3
Ecoli tolC: E. coli tolC mutant growth inhibition. E. coli BW25113 tolC mutant growth, OD615. growth inhibition, % at 10 µM (by protocol). actives 2.2% (n = 65,000);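 active = growth inhibition at or above a cutoff equal to the mean over every tested compound plus 3 SD, cut at about 60% in these data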;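 note: growth measured after 20 h incubation at 37 °C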
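Test system – E. coli BW25113 ΔtolC::kan, tolC deletion mutant strain · Detection – OD at 615 nm · Buffer or medium – LB with kanamycin 50 µg/mL · Times – 20 h compound exposure of bacteria at 37 °C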
E coli WT exp: E. coli BW25113 growth inhibition, expanded screen; OD600 absorbance; actives 0.15% (n = 98,000); growth inhibition, % at 100 µM;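 active = growth inhibition above about 50% at one test dose, limit read from the data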;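 note: growth measured after 20 h incubation at 37 °C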
Active calls of the source: *; i = inactive; / = no result shown; + = active, no number.

SMILES | BAP1 inh | TNAP act DEA | WNV protease inh | Ecoli tolC | E coli WT exp
CC(=O)OCc1nc2ccccc2s1 | / | / | / | / | 4.0
Cc1ccc(S(=O)(=O)C(C#N)c2nc3ccccc3nc2N2CCCC2)cc1 (configuration not stated) | / | 0.9 | 1.77 | 26.3 | -1.0
COc1cccc(Oc2cn[nH]c2-c2ccc(O)cc2O)c1 | i | 0.9 | 0.34 | 96.5* | 24.0
Cc1ccc(C(=O)N(Cc2nc(-c3ccc(C)cc3)no2)C(C)C)cc1 | i | 0.9 | -0.89 | -2.5 | -5.0
COCc1nnc(NC(=O)c2ccc(S(=O)(=O)N(C)c3ccccc3)cc2)o1 | i | 0.9 | 2.45 | 86.9* | 5.0
O=C(Nc1nc2ccc(Cl)cc2s1)c1ccccc1Br | i | / | / | / | /
Clc1ccc2[nH]c3c(c2c1)CCc1cn[nH]c1-3 | i | 1 | -1.23 | 100.0* | 78.0*
COC(=O)c1ccccc1NC(=O)/C=C/c1cc(OC)c(OC)c(OC)c1 | / | / | / | / | -10.0
c1ccc(C2=Nn3c(nnc3-c3n[nH]c4c3CCC4)SC2)cc1 | i | 1 | -0.7 | 24.1 | 3.0
CCCC(=O)Nc1nc(-c2ccc3c(c2)CCN3S(C)(=O)=O)cs1 | / | / | / | / | 1.0
CCCCOc1ccc(-c2ncc(Cl)cn2)cc1 | i | 0.8 | 1.77 | 5.1 | -7.0
CCOC(=O)C1C(c2cccs2)NC(=O)N(C)C1(O)C(F)(F)F (configuration not stated) | / | / | / | / | -5.0
Cc1nn(-c2ccccc2)c2sc(-c3n[nH]c(=S)o3)cc12 | i | 0.8 | 0.7 | 78.2* | -9.0
O=C(Nc1nnc(-c2cccs2)o1)c1cccc(Oc2ccccc2)c1 | i | 1 | 0.53 | 97.0* | 29.0
O=C(O)C1CC=CCC1C(=O)Nc1ccc(S(=O)(=O)N2CCCc3ccccc32)cc1 (configuration not stated) | i | 0.9 | -0.39 | 61.0* | 5.0
O=C(NNC(=S)NC(=O)c1cccnc1)c1ccccc1 | / | / | / | / | 53.0*
Clc1ccc(OCCN2CCN(c3ncnc4sccc34)CC2)cc1 | i | 0.9 | 0.49 | 94.5* | 5.0
CCCCc1ccc(C2C(C#N)=C(N)SC(N)=C2C#N)s1 | i | 0.8 | -1.48 | 93.0* | 15.0
Cc1[nH]n2c(=O)c3c(nc2c1-c1ccccc1)CCC3 | i | 1 | 0.4 | 28.9 | -2.0
OC(CNCCCN1CCCCC1)COc1ccccc1 (configuration not stated) | i | 0.9 | -5.96* | 4.5 | 3.0
Cc1onc(-c2ccccc2)c1C(=O)Nc1nnc(N(C)Cc2ccccc2)s1 | i | 0.9 | 0.03 | 61.4* | -11.0
COc1ccc2ccccc2c1-c1csc(NC(=O)c2ccc(S(=O)(=O)N3CCCC3)cc2)n1 | i | / | / | / | /
O=C(Cc1ccccc1F)Nc1nc(-c2cccs2)cs1 | i | 0.9 | 0.09 | 91.2* | -1.0
CCN1CCN(C(=O)c2ccc3c(=O)n(C4CCCC4)c(=S)[nH]c3c2)CC1 | i | 0.9 | 0.05 | -9.6 | -7.0
Cc1cc(NC(=O)c2cccc(F)c2)no1 | / | / | / | / | 4.0
SMILES | BAP1 inh | TNAP act DEA | WNV protease inh | Ecoli tolC | E coli WT exp
COc1cccc(C(=O)NC2(C(F)(F)F)N=C3SCCN3C2=O)c1 (configuration not stated) | i | 0.9 | -4.77* | -32.4 | -2.0
C=CCSc1n[nH]c(-c2ccc(OCCCC)cc2)n1 | i | 0.8 | -0.25 | 85.5* | 0.0
c1ccc(CN(Cc2ccco2)C(c2ccncc2)c2nnnn2C2CCCC2)cc1 (configuration not stated) | i | 0.9 | 1.06 | 63.6* | -6.0
COc1ccccc1NC(=O)CCC(=O)O | i | 0.9 | -0.02 | -16.6 | 3.0
CCN(Cc1ccccc1)S(=O)(=O)c1ccc(C(=O)Nc2nnc(-c3ccccc3OC)o2)cc1 | i | 1 | 1.51 | 97.8* | -3.0
COC(=O)c1ccc(N=C2SC(C(=O)Nc3ccccc3OC)CC(=O)N2C)cc1 (configuration not stated) | i | / | / | / | /
Cc1ccnc(N2CCC(C(=O)Nc3cccc(C(F)(F)F)c3)CC2)n1 | i | 1 | -0.24 | 64.6* | 0.0
CCN(CC)c1ccc(C=NCCc2ccccc2)c(O)c1 | i | / | / | / | /
CC1Cc2cc(-c3csc(NC(=O)Cc4cccs4)n3)ccc2N1S(C)(=O)=O (configuration not stated) | / | 1 | -1.14 | 63.4* | -13.0
C=C(C)C1CCC(C)=C1COC(=O)Nc1ccccc1 (configuration not stated) | i | 0.8 | -0.36 | 77.7* | -13.0
COc1ccc(-c2c(C#N)c(SCc3ccccc3)nc(C)c2C(=O)Nc2ccccc2)cc1 | i | / | / | / | /
O/N=C(\c1ccc(Cl)cc1)c1cc2ccccc2o1 | i | 0.8 | -0.06 | 97.5* | -3.0
CCCCOc1ccc(NC2=NC3(CCCCC3)N=C(N)N2)cc1 | i | / | 1.86 | 98.9* | 59.0*
Cc1ccc(NC(=O)c2ccccc2)s1 | i | 0.9 | 1.04 | 54.8 | 77.0*
COc1ccc2c(c1)CCc1c(C(=O)Nc3cc(C)n(Cc4ccc(Cl)cc4)n3)noc1-2 | i | 0.9 | -1.09 | 7.5 | -9.0
CCn1c(SCC(=O)Nc2ccc3c(c2)c2ccccc2n3CC)nnc1-c1ccco1 | / | 0.9 | -3.01* | 28.1 | 1.0
Cc1c(N=Cc2ccc(N(C)C)cc2)c(=O)n(-c2ccccc2)n1C | i | / | / | / | /
COc1ccc(Cl)cc1NC(=O)c1c(-c2ccccc2Cl)noc1C | i | / | / | / | /
CCCN(CCC)S(=O)(=O)c1ccc(C(=O)Nc2nnc(-c3cccc(OC)c3)o2)cc1 | i | 1 | 0.55 | 100.0* | /
CC(=O)OC(Cn1ccnc1)c1ccccc1 (configuration not stated) | i | 1 | -0.26 | -6.3 | -8.0
CCC(C(=O)N1CCN(c2cccc(Cl)c2)CC1)c1ccccc1 (configuration not stated) | i | 1 | -0.47 | 100.0* | -6.0
COc1ccccc1NS(=O)(=O)c1cc(C(=O)Nc2ccccc2C)ccc1C | i | / | / | / | /
N#Cc1c(N)oc(-c2ccc3c(c2)OCO3)c1-c1ccc2c(c1)OCO2 | / | 0.9 | -0.08 | 72.3* | -3.0
CCCOc1ccccc1C1CC(=O)Nc2cc3c(cc21)OCCO3 (configuration not stated) | i | 0.8 | 0.36 | 84.8* | -7.0
O=C(NC(=S)NCCc1ccccc1)c1ccccc1 | / | / | / | / | -4.0
O=S(=O)(Nc1cc(Cl)ccc1N1CCCCC1)c1cccs1 | i | 0.9 | -1.87 | 62.0* | -6.0
COc1ccccc1-c1cc(C(=O)N2CCN(c3ccccc3OC)CC2)no1 | i | 0.9 | -1.48 | 63.5* | -8.0
O=C(c1ccccc1CCc1ccccc1)N1CCN(c2ccccn2)CC1 | i | 0.9 | -0.29 | 79.4* | -3.0
CC(=Nc1ccc(O)cc1)c1sc2ccccc2c1O | i | 0.8 | -0.23 | 100.0* | -2.0

Screening data as filed in PubChem.
